# Screening results as filed in PubChem.
# The list is not random: actives were taken first. Their share in the collection is about 0.92%.
# FN deposit inh = inhibitors of fibronectin matrix deposition, primary screen, AH1F cells, Alexa488-fibronectin fluorescence, plate reader; 0.086% of 350,000 active; AID 743247, 2014; inhibition, % at 12.6 µM; AH1F fibroblasts, overnight;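 active = mean inhibition across replicates of 30% or more, regardless of how many single replicates reach that level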;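 note: positive control wells lacked labelled fibronectin entirely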
#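 Assay system: AH1F fibroblasts / Quantity: 10000 cells per well / Medium: DMEM plus 2% serum, read in PBS / Reagent: labelled fibronectin 24 nM / Dosing: single dose, pinned / Times: 1 h cell attachment, overnight exposure to compound and label / Signal: fluorescence, ex 485 nm, em 525 nm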
# N-glyco inh = increase of ERlucT glycosylation luciferase signal, primary screen, N-linked glycosylation inhibitor project, D54 ERlucT cells, luminescence, set 2 | reporter increase, % at 12.5 µM | D54 ERlucT glycosylation luciferase reporter, 24 h; percent of 100 nM tunicamycin response | 0.23% of 360,000 active;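 active = mean luciferase reporter signal, scaled so untreated is 0 and the glycosylation-blocking control 100, at or above a set limit in every replicate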;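 note: luciferase carries N-glycosylation sites so blocking glycosylation raises the light; 0% = median of neutral control wells and 100% = median of 100 nM tunicamycin wells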
# RAD54 branch = inhibitors of human RAD54 branch migration, primary screen, biochemical, fluorescence, single point; DNA repair and recombination protein RAD54-like (Homo sapiens), Q92698; RAD54 Holliday junction branch migration, FAM/BHQ fluorescence; inhibition, % at 10.4 µM; 0.14% of 360,000 active; AID 602329, 2012;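 active = mean normalized replicate activity at least 40 and at least half of replicates scoring 40 or more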;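 note: 0% = median of neutral control wells and 100% = median of positive control wells; inhibitors cause a drop in the FAM fluorescence signal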
# Target sequence (Q92698 whole entry, looked up): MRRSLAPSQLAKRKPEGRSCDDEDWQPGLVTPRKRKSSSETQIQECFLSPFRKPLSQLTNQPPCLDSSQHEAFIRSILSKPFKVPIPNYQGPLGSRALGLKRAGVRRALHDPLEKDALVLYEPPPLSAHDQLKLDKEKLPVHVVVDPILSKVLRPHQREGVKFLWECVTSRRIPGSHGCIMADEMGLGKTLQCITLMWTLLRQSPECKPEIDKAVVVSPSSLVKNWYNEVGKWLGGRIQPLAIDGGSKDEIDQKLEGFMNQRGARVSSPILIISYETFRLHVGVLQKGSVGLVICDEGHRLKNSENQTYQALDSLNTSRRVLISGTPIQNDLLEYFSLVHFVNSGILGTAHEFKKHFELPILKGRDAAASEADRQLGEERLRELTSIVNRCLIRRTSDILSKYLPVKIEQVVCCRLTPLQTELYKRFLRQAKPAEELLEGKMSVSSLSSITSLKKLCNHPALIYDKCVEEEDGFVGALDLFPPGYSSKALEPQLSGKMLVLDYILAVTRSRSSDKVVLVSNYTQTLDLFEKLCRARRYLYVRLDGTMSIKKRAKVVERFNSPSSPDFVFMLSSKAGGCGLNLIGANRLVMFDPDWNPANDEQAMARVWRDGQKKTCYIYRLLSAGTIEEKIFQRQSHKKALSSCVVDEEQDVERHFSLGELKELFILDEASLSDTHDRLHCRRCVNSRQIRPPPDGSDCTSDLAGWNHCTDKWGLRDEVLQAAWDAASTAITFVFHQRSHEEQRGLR
# AF4-AF9 inh = inhibitors of AF4 peptide binding to AF9, primary screen, biochemical, AlphaScreen, biotin-AF4 peptide, FLAG-AF9, single point. Protein AF-9 (Homo sapiens), P42568. inhibition, % at 10 µM. 0.47% of 350,000 active. AID 651704, 2012;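 active = every replicate reaching a set inhibition limit, whatever the replicate mean, cut at about 25% in these data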;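 note: 0% = plate neutral control median and 100% = total signal loss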
# RAD52 inh = RAD52 DNA annealing inhibitors, primary screen, biochemical, FRET, single point, set 2; DNA repair protein RAD52 homolog (Homo sapiens), P43351; recombinant RAD52 DNA annealing, FRET fluorescence; inhibition, % at 18.7 µM; 0.46% of 360,000 active; AID 651710, 2012;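 active = every replicate showing at least 50% inhibition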
# Active calls of the source: *; i = inactive; ? = inconclusive; . = no result shown; ! = not active in a repeat.
SMILES,FN deposit inh,N-glyco inh,RAD54 branch,AF4-AF9 inh,RAD52 inh
CN1C(=O)c2cc(NC(=O)c3cccc(F)c3)ccc2OC[C@H]2O[C@@H](CC(=O)NCc3ccccc3Cl)CC[C@H]21,2,.,-1,-2,-6
CC(C)C(c1nnnn1Cc1ccco1)N1CCN(c2nc3ccccc3s2)CC1 (centres undefined),39*,-4,4,.,.
CCOC(=O)c1c(-c2ccccc2)oc2cc(CN(C)C)c(O)c(CN(C)C)c12,.,-12,-3,36*,-47
COc1ccccc1CN1[C@@H](CO)[C@@H]2c3ccccc3N(C(=O)c3cccnc3)C[C@@H]21,-6,.,-2,44*,7
O=C1C2CCCCN2C(=O)N1CCCN1CCN(c2ccc(F)cc2)CC1 (centres undefined),0,2,-28,-1,-2
COc1ccc2ccc3cccc[n+]3c2c1,-13,3,51*,-2,10
COc1ccc(CN(C)C[C@@H]2Oc3ccc(NC(=O)NC4CCCCC4)cc3C(=O)N([C@H](C)CO)C[C@H]2C)cc1,.,.,40,-2,-4
Cc1ccc(-n2cc(CNCCCn3ccnc3C)c(-c3ccc(F)cc3)n2)cc1,12,-5,30,26*,-8
COc1ccc(OC)c(CN2CCN(C(=O)c3ccc(C)c(S(=O)(=O)Nc4ccccc4OC)c3)CC2)c1,-4,0,26,33*,1
COc1ccc(CN(C)C[C@H]2OCCCC[C@@H](C)Oc3ccc(NC(=O)Nc4ccc5c(c4)OCO5)cc3C(=O)N([C@@H](C)CO)C[C@H]2C)cc1,5,.,-5,32*,22
COc1ccc(CN(C)C[C@@H]2Oc3ccc(NC(=O)Nc4c(C)noc4C)cc3C(=O)N([C@H](C)CO)C[C@H]2C)cc1,-6,.,56*,-2,0
Fc1cccc(CN2C[C@@H]3N[C@H](C2)[C@@H]3c2ccc(-c3cccc(F)c3)cc2)c1,2,.,.,11,86*
O=C(CN(Cc1ccccc1)C(=O)CCC(=O)Nc1nccs1)NCc1ccccc1,-2,1,.,43*,-12
C[C@@H]1CCCCO[C@@H](CN(C)Cc2ccccc2)[C@@H](C)CN([C@H](C)CO)C(=O)c2cc(NC(=O)Nc3ccc(C(F)(F)F)cc3)ccc2O1,3,.,-6,-3,3
O=C(C[C@@H]1C[C@@H]2c3cc(NC(=O)c4ccc5c(c4)OCO5)ccc3O[C@@H]2[C@@H](CO)O1)NCc1ccc(Oc2ccccc2)cc1,31*,.,1,2,5
COc1cc(NC(=O)c2ccc(-c3c(C)noc3C)c3ccoc23)cc(OC)c1OC,-2,33*,8,-1,1
C[C@@H]1CC=CC[C@H](c2cccc(Cl)c2)NC(=O)[C@H](C)N(C)C(=O)c2ccccc2O1 (mixture of isomers),-7,.,.,.,.
Nc1ccc2nc(-c3ccccc3)c(-c3ccccc3)nc2c1,4,33*,2,-22,-21
CN1OC[C@@H]2CN(Cc3ccc4c(c3)OCO4)[C@H](c3ccc(N4CCCCC4)cc3)C[C@@H]21,-11,-2,8,33*,-92
O=C(C[C@@H]1CC[C@@H]2[C@H](COC[C@H](O)CN2S(=O)(=O)c2ccc(F)cc2)O1)NCC1CC1,-5,.,-5,1,3
N#C[C@H]1[C@@H](c2ccccc2C2=CCCCC2)[C@@H](CO)N1C(=O)NC1CCCCC1,-11,.,.,-19,10
CN1c2ccc(C3=CCCCC3)cc2[C@H]2[C@H](CCN2C(=O)C2CCCCC2)[C@@H]1CO,12,.,.,30*,22
CN(C)S(=O)(=O)c1ccc(N2CCCC2)c(C(=O)Nc2nc(-c3ccc(F)c(F)c3)cs2)c1,-4,2,.,.,.
c1cc(Nc2cccc3nccnc23)c2nccnc2c1,-1,5,-6,26*,-441
CC(=O)c1ccc(Nc2cc(C)nc3c(C)cc(C)cc23)cc1,1,-14,.,0,-26
SMILES,FN deposit inh,N-glyco inh,RAD54 branch,AF4-AF9 inh,RAD52 inh
O=C(O)CCNc1cc(N2CCN(C(=O)c3ccco3)CC2)c2noc3c2c1C(=O)c1ccccc1-3,2,-5,-280,56*,i
O=C(C[C@H]1CC[C@H]2[C@@H](COC[C@@H](O)CN2S(=O)(=O)c2ccccc2)O1)NCC1CCCCC1,-8,.,9,6,34
COc1ccc2c3c(n(C)c2c1)[C@H](CO)N(Cc1nccs1)CC31CN(C(=O)CN(C)C)C1,.,.,.,-6,-4
NC(=O)CC(NC(=O)Cc1ccc(Cl)cc1)c1ccc(NCC2CC2)c([N+](=O)[O-])c1 (centres undefined),13,43*,-10,-3,-96
C[C@@H]1CCCCO[C@H](CN(C)S(=O)(=O)c2cccs2)[C@H](C)CN([C@H](C)CO)C(=O)c2cc(NS(C)(=O)=O)ccc2O1,.,.,-2,-1,11
COc1ccc(CN(C)C[C@@H]2Oc3ccc(NC(=O)NC4CCCCC4)cc3C(=O)N([C@@H](C)CO)C[C@H]2C)cc1,.,.,63*,0,6
COc1ccc(NC(=O)N(CCCN2CCOCC2)Cc2cccnc2)c(OC)c1,-7,0,7,-1,-7
CN1c2ccc(C3=CCCCC3)cc2[C@@H]2[C@@H](CCN2C(=O)C2CC2)[C@@H]1CO,8,.,.,?,16
C[C@@H]1CN([C@H](C)CO)C(=O)c2cccc(N(C)C)c2O[C@@H]1CN(C)Cc1ccc(C(=O)O)cc1,.,.,-5,-3,-2
COc1ccc2c3c([nH]c2c1)[C@H](CO)N(C(=O)Nc1ccc(F)cc1)CC31CN(Cc2ccc(F)cc2)C1,.,.,.,11,15
Fc1cccc(-c2ccc(C3[C@@H]4CN(Cc5ccccc5F)C[C@H]3N4)cc2)c1 (some centres undefined),0,.,.,9,83*!
C[C@@H]1CCCCO[C@@H](CN(C)C(=O)c2ccccc2)[C@H](C)CN([C@H](C)CO)C(=O)c2cc(NC(=O)Nc3ccc(C(F)(F)F)cc3)ccc2O1,.,.,0,1,-16
CCOC(=O)c1c(-c2ccccc2)oc2ccc(OCC)cc12,10,-1,3,.,.
